Reference: ChEMBL document CHEMBL5046221, “Identification of Pyrimidine-Based Lead Compounds for Understudied Kinases Implicated in Driving Neurodegeneration” (J Med Chem, 2022)

Tests used:
[1] = target: BMP-2-inducible protein kinase (Homo sapiens, UniProt Q9NSY1); assay: Inhibition of 1recombinant human BMP2K using myelin basic protein as substrate incubated for 120 mins in presence of [gamma-33P-ATP] by radiometric scintillation assay
Activin receptor type-1 = Activin receptor type-1 (Homo sapiens, UniProt Q04771); assay: Inhibition of human ALK2 (147 to end residues) using casein as substrate incubated for 40 mins in presence of [gamma-33ATP] by scintillation counting based radiometry assay
Chain of Activin receptor type-1 (Q04771 whole entry): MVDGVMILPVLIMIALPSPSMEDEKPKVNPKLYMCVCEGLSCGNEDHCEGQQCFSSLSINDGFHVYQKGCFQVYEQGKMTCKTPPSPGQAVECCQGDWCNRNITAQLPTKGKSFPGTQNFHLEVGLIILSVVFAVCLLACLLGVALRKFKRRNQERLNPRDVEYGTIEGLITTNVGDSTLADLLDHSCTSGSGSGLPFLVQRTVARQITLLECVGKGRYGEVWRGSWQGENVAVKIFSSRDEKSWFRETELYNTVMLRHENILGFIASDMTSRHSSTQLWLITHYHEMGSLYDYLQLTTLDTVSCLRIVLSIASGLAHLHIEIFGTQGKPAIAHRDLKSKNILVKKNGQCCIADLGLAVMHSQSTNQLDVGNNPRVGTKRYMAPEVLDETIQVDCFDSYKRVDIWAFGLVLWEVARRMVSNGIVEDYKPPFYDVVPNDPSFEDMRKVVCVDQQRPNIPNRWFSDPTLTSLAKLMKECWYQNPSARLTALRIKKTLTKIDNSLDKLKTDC
Procedure, shortened: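 Eurofins radiometric enzymatic assay with ATP at Km for each kinase. IC50 was derived from a 9-point dose–response curve run in duplicate.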

[2] = target: T1, Serine/threonine-protein kinase 17B (Homo sapiens) (UniProt O94768); assay: Inhibition of full length recombinant human DRAK2 using KKRPQRRYSNVF as substrate at 1 uM incubated for 120 mins in presence of [gamma-33P-ATP] by radiometric scintillation assay relative to control
T1 sequence (whole entry): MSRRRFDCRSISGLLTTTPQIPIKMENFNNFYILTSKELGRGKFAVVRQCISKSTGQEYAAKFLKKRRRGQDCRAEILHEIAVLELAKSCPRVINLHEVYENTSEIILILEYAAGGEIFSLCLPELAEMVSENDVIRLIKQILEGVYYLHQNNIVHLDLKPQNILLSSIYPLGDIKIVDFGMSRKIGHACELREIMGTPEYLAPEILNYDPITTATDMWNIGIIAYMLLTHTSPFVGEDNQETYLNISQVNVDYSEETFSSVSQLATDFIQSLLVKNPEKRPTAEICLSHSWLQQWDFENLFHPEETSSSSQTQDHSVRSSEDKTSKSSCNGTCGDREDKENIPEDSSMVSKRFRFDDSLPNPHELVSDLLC
Procedure, shortened: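 Eurofins radiometric kinase assay with ATP at Km for each kinase. Compound was tested at a single 1 μM concentration in duplicate, and the result is reported as percent of control.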

[3] = target: T2, Inhibitor of nuclear factor kappa-B kinase subunit epsilon (Homo sapiens, UniProt Q14164); assay: Inhibition of full length recombinant human IKKepsilon using casein as substrate incubated for 40 mins in presence of [gamma-33P-ATP] by radiometric scintillation assay
T2 sequence (Q14164 whole entry): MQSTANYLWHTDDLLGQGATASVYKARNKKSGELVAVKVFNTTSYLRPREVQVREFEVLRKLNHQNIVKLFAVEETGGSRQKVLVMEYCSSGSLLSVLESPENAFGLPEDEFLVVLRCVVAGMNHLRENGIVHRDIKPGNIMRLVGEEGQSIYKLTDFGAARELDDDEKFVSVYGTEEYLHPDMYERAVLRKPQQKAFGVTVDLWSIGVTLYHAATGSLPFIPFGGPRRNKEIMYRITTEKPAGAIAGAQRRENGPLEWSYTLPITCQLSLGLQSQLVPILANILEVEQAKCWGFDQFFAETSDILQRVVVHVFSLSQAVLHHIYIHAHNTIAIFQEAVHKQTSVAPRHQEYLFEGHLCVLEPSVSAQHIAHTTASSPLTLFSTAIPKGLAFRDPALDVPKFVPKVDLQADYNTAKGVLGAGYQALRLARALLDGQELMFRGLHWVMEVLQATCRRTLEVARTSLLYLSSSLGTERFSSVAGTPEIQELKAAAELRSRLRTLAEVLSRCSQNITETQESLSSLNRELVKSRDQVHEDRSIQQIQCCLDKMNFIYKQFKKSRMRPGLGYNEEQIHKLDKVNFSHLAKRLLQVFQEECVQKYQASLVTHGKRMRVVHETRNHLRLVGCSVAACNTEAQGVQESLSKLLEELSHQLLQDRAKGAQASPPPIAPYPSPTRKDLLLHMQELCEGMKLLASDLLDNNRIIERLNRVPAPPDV
Procedure, shortened: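 Eurofins radiometric kinase assay run at ATP equal to Km for each kinase. 9-point dose–response in duplicate gives the IC50.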

Chain of BMP-2-inducible protein kinase (Q9NSY1 whole entry, looked up): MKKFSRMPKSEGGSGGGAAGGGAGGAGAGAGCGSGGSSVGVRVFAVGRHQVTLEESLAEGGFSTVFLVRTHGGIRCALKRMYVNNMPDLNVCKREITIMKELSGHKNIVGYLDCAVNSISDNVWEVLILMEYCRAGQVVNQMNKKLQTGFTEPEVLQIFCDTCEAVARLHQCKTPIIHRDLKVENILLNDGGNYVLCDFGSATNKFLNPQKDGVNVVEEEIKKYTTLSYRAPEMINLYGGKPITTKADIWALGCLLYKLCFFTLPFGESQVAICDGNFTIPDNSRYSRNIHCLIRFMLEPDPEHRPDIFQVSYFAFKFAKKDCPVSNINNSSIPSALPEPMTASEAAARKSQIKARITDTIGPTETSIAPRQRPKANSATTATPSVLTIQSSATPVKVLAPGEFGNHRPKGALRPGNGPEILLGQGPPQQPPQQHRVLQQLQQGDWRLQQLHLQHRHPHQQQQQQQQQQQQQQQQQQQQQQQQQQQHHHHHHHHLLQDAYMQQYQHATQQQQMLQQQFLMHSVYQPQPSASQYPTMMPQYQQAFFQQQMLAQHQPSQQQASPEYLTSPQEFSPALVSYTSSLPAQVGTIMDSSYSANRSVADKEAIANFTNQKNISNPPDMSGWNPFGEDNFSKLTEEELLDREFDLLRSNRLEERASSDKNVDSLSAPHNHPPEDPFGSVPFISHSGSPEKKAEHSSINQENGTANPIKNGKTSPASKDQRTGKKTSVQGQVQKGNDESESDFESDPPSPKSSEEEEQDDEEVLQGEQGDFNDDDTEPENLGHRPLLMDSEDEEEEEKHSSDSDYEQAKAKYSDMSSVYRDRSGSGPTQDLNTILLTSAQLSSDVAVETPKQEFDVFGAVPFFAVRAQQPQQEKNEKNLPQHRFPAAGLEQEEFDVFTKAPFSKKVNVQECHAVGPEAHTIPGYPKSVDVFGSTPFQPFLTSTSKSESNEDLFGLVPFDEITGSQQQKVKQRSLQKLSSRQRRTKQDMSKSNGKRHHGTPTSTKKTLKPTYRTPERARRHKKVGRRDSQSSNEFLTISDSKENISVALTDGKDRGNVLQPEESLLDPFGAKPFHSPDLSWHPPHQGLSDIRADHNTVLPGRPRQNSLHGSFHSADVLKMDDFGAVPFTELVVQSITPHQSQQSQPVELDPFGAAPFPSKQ

NS(=O)(=O)c1ccc(CNc2nc(Nc3cccc(NC(=O)N4CCCC4)c3)ncc2Br)cc1
IC50 [1]: 488 nM

c1cc(CN2CCOCC2)cc(Nc2nccc(NCCc3cnc[nH]3)n2)c1
IC50 (Activin receptor type-1): 537 nM | % control [2]: 65%

NS(=O)(=O)c1ccc(CNc2nc(Nc3cccc(CN4CCOCC4)c3)ncc2C2CC2)cc1
IC50 [3]: 1310 nM
